Data published in ChEMBL document CHEMBL3872271, “Identification and validation of small molecule modulators of the NusB-NusE interaction” (Bioorg Med Chem Lett, 2017).

Experiments:
Bacillus subtilis [1] = test: Inhibition of Bacillus subtilis full length NusB/GST-tagged NusE interaction at 25 uM preincubated with NusE for 15 mins followed by incubation with NusB for 1 hr by ELISA
Procedure, shortened: (§1)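 Wells coated overnight at 4 °C with purified full-length B. subtilis NusB (250 nM in PBS), then blocked with 1% BSA/PBS for 2 h at RT. Inhibitor preincubated with GST-NusE (200 nM) for 15 min at 37 °C, then added to wells for 1 h at RT. Bound NusE detected with rabbit anti-GST (1:2000), goat anti-rabbit HRP (1:2000) and TMB (6 min, 37 °C), read at OD 600 nm.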

[2] = Inhibition of Bacillus subtilis full length NusB/GST-tagged NusE preincubated with NusE for 15 mins followed by incubation with NusB for 1 hr by ELISA; procedure, shortened: as §1
Bacillus subtilis [3] = test: Growth inhibition of Bacillus subtilis at 200 uM measured every 10 mins for 16 hrs; format: functional; conditions: read-out: GI
Procedure, shortened: (§2)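 Cells grown at 37 °C in LB with shaking to OD 0.6–0.7 AU, then added to LB containing compound (50 mM DMSO stocks, serially diluted to 200 μM). Plates incubated at 37 °C, 200 rpm. OD600 was read every 10 min for 16 h with LB as blank. Triplicates, with growth compared to cells given equal DMSO.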

Escherichia coli = test: Growth inhibition of Escherichia coli DH5alpha at 200 uM measured every 10 mins for 16 hrs; format: functional; conditions: DH5[alpha], read-out: GI; procedure, shortened: as §2

inhibition (Bacillus subtilis [1]) | IC50 [2] | Compound | inhibition of growth at 200 µM (Bacillus subtilis [3]) | inhibition of growth at 200 µM (Escherichia coli)
5% |  | COc1cc(/C=N/NC(=O)CCc2ccc(O)cc2)cc(OC)c1OC | 44% | 10%
88% | 6.1 µM | COc1ccc(-c2cc(-c3ccc(OC)c(OC)c3)nc(NS(=O)(=O)c3ccc(NC(C)=O)cc3)n2)c(OC)c1 | 9% | 21%
3% |  | COc1ccc(-c2cc(-c3ccc(OC)c(OC)c3)nc(NS(=O)(=O)c3ccc(N)cc3)n2)c(OC)c1 |  | 
48% |  | COc1ccc(/C=C/C(=O)c2ccc(OC)c(OC)c2)c(OC)c1 |  | 

The remaining lines, values behind:

Compound | inhibition (Bacillus subtilis [1]) | IC50 [2] | inhibition of growth at 200 µM (Bacillus subtilis [3]) | inhibition of growth at 200 µM (Escherichia coli)
Oc1ccccc1CNc1ccc(OCCCCOc2ccc(NCc3ccccc3O)cc2)cc1 | 45% | 210 µM |  | 
H-YDHRLLDQS-NH2 |  | 71 µM |  | 
O=[N+]([O-])c1ccc(OCC(O)CNCCNc2nccc(C(F)(F)F)n2)cc1 (racemic) |  |  | 19% | 11%
CCNC(=O)Nc1ccc(OCCCCOc2ccc(NC(=O)NCC)cc2)cc1 | 52% | 19.8 µM |  | 17%
